Hits are enriched below; roughly 3.7% of the tested compounds scored in any of these assays.
Beta2AR agonist: agonists of human beta-2 adrenergic receptor inducing internalization; 0.43% of 340,000 active; response, % (no concentration beside the values); Am2.2-beta2AR cells, FAP receptor internalization, flow cytometry;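 active = response above a set limit, near 3 SD of response in nonfluorescent compounds, cut at about 42% in these data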
CHOP UPR activ: apoptotic UPR (CHOP) activation; 0.34% of 330,000 active; activation, % at 10 µM; CHO-CHOP luciferase reporter, luminescence; percent of tunicamycin response over DMSO baseline;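 active = at 10 µM dose, activation of 40% or more, normalized to positive control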
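Test system: CHO-CHOP cells, stable luciferase reporter of PERK-eIF2a-CHOP signalling | Quantity: 500 CHO-CHOP cells per well | Buffer or medium: F12 plus 10% serum | Compound dosing: 10 µM single point, 0.5% DMSO | Schedule: 6 h compound treatment, 37 °C | Signal: Luciferase luminescence | Control set: Tunicamycin high control, DMSO low control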
Mdm2-MdmX inh: inhibitors of human Mdm2/MdmX interaction | SaOS-2 split-luciferase Mdm2/MdmX complementation, luminescence | inhibition, % at 8 µM | O15151+Q00987 | 3% of 330,000 active;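 active = inhibition of at least 50% at 8 µM in the primary screen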
Dynein cargo inh: dynein cargo transport inhibition | 3617.4 mouse cells, GR-EGFP nuclear translocation imaging; test concentration mostly 20 µM; stimulated with dexamethasone, 1 µM; stronger effect = lower value | z-score, hits read low | 0.47% of 220,000 active;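 active = plate z-score of nuclear minus cytoplasmic receptor signal below a set negative limit, without overly bright fluorescence or cell loss, cut at about -3.5 in these data, passing the limit was not always enough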;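 also: z-score of nuclear minus cytoplasmic ring GR-EGFP intensity difference per well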
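Also added: dexamethasone, 1.0 µM final. Medium: tet-free, stripped-serum medium. Detection: fixed, Hoechst-stained cells imaged at 10x for EGFP. Read-out: nuclear-to-cytoplasmic GR-EGFP distribution per well. Times: induction 48 h, compound 1 h, agonist 30 min.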
MDM2 E3 inh: Mdm2 E3 ligase (human) inhibition | signal enhancement, % at 5 µM | cell-based MDM2 ubiquitination luciferase reporter, 2 h; 0 = plate control, 100 = twice control, blank-subtracted | 0.11% of 210,000 active | Q00987 | AID 1230;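 active = signal enhancement of 30% or more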;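 also: luminescence tracks abundance of the self-degrading MDM2-luciferase fusion protein; higher signal means inhibition of MDM2 E3 ligase activity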
Target sequence (Q00987 whole entry, looked up, the tested form may be a part): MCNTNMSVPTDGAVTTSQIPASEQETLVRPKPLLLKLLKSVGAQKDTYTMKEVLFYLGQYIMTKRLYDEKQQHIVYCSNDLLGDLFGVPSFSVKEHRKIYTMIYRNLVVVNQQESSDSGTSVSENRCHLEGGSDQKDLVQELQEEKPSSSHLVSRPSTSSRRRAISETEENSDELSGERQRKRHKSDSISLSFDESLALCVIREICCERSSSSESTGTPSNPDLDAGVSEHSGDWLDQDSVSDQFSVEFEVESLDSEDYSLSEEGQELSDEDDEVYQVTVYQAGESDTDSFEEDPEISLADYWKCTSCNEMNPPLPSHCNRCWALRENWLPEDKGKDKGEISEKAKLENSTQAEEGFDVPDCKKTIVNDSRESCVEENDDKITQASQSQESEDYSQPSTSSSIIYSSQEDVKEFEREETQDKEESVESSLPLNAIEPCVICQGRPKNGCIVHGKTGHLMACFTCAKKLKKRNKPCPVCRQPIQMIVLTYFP
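System: stable MDM2–luciferase fusion reporter cells / Input: 2000 cells seeded into each well / Schedule: 4 h settle plus 2 h compound, 37 °C / Compound: single-point 5 µM / Buffer or medium: cells held in DMEM / Benchmarks: control and blank well means / Evaluation: percent signal gain over controls, blank-subtracted / Measured by: luciferase luminescence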
XBP1 UPR activ: adaptive UPR (XBP1) activation; 0.33% of 330,000 active; activation, % at 20 µM; CHO-XBP1 luciferase reporter, IRE1-XBP1 UPR activation, luminescence; percent of tunicamycin response, DMSO as zero;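 active = versus positive control, 20 µM dose yields 30% or more activation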
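Assay system: IRE1-XBP1 luciferase reporter CHO line. Input: 1000 cells/well. Buffer or medium: F12 with 10% serum. Doses: 20 µM, 1% DMSO. Times: overnight seeding at 37 °C, 6 h compound treatment at 37 °C. Technique: Steady-Glo luciferase glow luminescence, 10 min after reagent addition.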
Mdm2-MdmX conf: human Mdm2/MdmX binding inhibition, confirmed; shares compounds with Mdm2-MdmX inh; luminescent assay; 55% of 10,000 active; inhibition, % at 8 µM; in the data active = inhibition above about 40%
FLuc counter: counter-screen for Mdm2/MdmX inhibitors: full-length luciferase; 77% of 6,200 active; inhibition, % at 8 µM; SaOS-2 full-length luciferase counterscreen, luminescence; shares compounds with Mdm2-MdmX inh;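 active = mean inhibition at 8 µM reaching about 37%, which flags the compound as non-specific, limit read from the data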;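 also: p53-null SaOS-2 cells with luciferase driven by a doxycycline-inducible promoter; compound on cells about two nights before reading with doxycycline added after day one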
Hits are given with their value; . = inactive; / = not tested or not shown; ! = repeats disagree.

SMILES	Beta2AR agonist	CHOP UPR activ	Mdm2-MdmX inh	Dynein cargo inh	MDM2 E3 inh	XBP1 UPR activ	Mdm2-MdmX conf	FLuc counter
CC(OC(=O)/C=C/c1ccccc1)C(=O)Nc1cccc(C#N)c1 (stereo unspecified)	.	.	56	/	/	.	58	95
O=C(Nc1ccc(N2CCOCC2)cc1)c1cnsn1	.	.	70	.	.	.	68	.
O=S(=O)(NC1CCCC1)c1cc(F)ccc1F	.	.	.	/	/	.	/	/
CC(=O)c1nn(-c2cccc(Br)c2)cc1C(=O)c1ccc(Br)cc1	.	.	56	.	.	.	.	/
CN(C)C(=S)NC(=S)Nc1ccc2ccccc2c1	.	/	/	/	/	/	/	/
O=C1/C(=C/c2ccc(F)cc2)SC(=S)N1CC(=O)N1CCCCC1c1cccnc1 (stereo unspecified)	.	.	74	/	/	.	.	/
CCOc1cc(/C=N/NC(N)=O)cc(Br)c1OCc1ccccc1F	.	.	.	.	.	.	/	/
COc1ccc(-n2nc(C(=O)NCC(=O)Nc3cc(OC)c(OC)c(OC)c3)c3ccccc3c2=O)cc1	.	.	52	/	/	.	.	/
O=C(CSc1nnc(-c2cccnc2)o1)Nc1cccc(Cl)c1	.	.	.	/	/	.	/	/
CS(=O)(=O)c1ccc(C(=O)NC2CCCCC2)cc1	.	.	55	.	.	.	.	/
CCN(CC)S(=O)(=O)c1ccc(NC(=O)c2cc(-c3cccs3)nc3ccccc23)cc1	.	.	50	.	.	.	.	/
CCn1cc(CN2CCCC(C(=O)Nc3cccc(-c4cc5ccccc5[nH]4)c3)C2)c(C)n1 (stereo unspecified)	.	.	.	/	/	.	/	/
COc1cc2cc(-c3ccc(O)cc3O)nc(C)c2cc1OC	.	.	84	/	/	.	53	53
C/C(=N/Nc1ccccc1[N+](=O)[O-])c1ccc(C)c([N+](=O)[O-])c1	.	.	70	/	/	.	.	/
COc1ccc2cc(C(N)=O)c(=Nc3ccc(C)cc3)oc2c1	.	.	54	.	.	.	46	.
O=C(N/N=C/c1cccc(O)c1)c1cc(-c2ccc3c(c2)OCO3)n[nH]1	.	.	.	.	.	.	/	/
O=C(Oc1cccc(/C=N/Nc2nc(Nc3ccccc3)nc(N3CCOCC3)n2)c1)c1ccco1	.	.	58.3	.	.	.	48.5	118.2
O=C(COC(=O)CNS(=O)(=O)c1ccc(Br)cc1Cl)NC1CCCC1	.	.	.	/	/	.	/	/
Oc1cccc(Nc2nc(N3CCOCC3)nc(N3CCOCC3)n2)c1	.	.	56	/	/	.	43	74
CCn1c2ccccc2c(=O)c2ccccc21	.	.	.	.	.	.	/	/
COc1ccccc1C1CCCN1Cc1nc(-c2cc3c(cc2Cl)OCO3)oc1C (stereo unspecified)	.	.	.	.	.	.	/	/
CN1CCN(S(=O)(=O)c2ccc(NC(=S)NC(=O)c3ccc(Cl)cc3)cc2)CC1	.	/	/	.	.	/	/	/
CC(=O)CC1OC(=O)C(Br)=C1NCc1ccccc1 (stereo unspecified)	.	.	67	.	.	.	48	.
COc1ccc2cc(C(=O)N/N=C/c3sc4ccccc4c3O)ccc2c1	.	.	89.2	.	.	.	88.7	.
CCOC(=O)c1sc(NC(=O)CSc2nc3c(c(=O)n2-c2ccc(C)cc2)SCC3)c(C(=O)OCC)c1C	.	.	64	.	/	.	.	/
SMILES	Beta2AR agonist	CHOP UPR activ	Mdm2-MdmX inh	Dynein cargo inh	MDM2 E3 inh	XBP1 UPR activ	Mdm2-MdmX conf	FLuc counter
Cc1nn(Cc2ccc(Cl)c(Cl)c2)c(C)c1NC(=O)c1sc2ccccc2c1Cl	.	.	53	.	.	.	.	/
COc1ccccc1-c1nnc2sc(-c3ccc(N(C)C)cc3)nn12	.	.	69	.	.	.	68	94
COc1cccc(CNC(=O)CN2C(=O)CSc3ccc(S(=O)(=O)N4CCCCC4)cc32)c1	.	.	.	/	/	.	/	/
CN1CCN(c2ccc(Nc3ccnc4cc(Cl)ccc34)cc2)CC1	.	.	78	/	/	.	.	51
Cc1ccc(-n2nc(C)c(NC(=O)CCl)c2C)cc1C	.	.	75.8	.	.	.	88.0	.
CCCc1ccc(Oc2coc3cc(OCC(=O)Nc4ccccc4C)ccc3c2=O)cc1	.	.	.	.	/	.	/	/
Cc1cc(C)cc(-n2c(N)c(C(=O)Nc3c(C)n(C)n(-c4ccccc4)c3=O)c3nc4ccccc4nc32)c1	.	.	.	.	.	.	/	/
N#C/C(=C(\O)c1cc(Cl)sc1Cl)c1nc2ccccc2[nH]1	.	.	.	/	/	.	/	/
CC(NCC(O)COC1CCC(C(C)(C)C)CC1)c1ccccc1 (stereo unspecified)	.	.	55.0	.	.	.	.	77.1
N#Cc1nc(Nc2cc(F)cc(F)c2)c2ncn(CC(F)F)c2n1	.	.	.	/	/	.	/	/
N/C(CCS(=O)(=O)c1ccc(Cl)cc1)=N\OC(=O)c1ccccc1Cl	.	.	91.6	.	.	.	86.7	49.6
Cc1cc(C)n(-c2nc(SCC(=O)O)c3c4c(sc3n2)COC(C)(C)C4)n1	.	.	.	.	.	.	/	/
Cc1cccc(NC(=O)CN(C)C(C)C(=O)Nc2ccc(S(=O)(=O)N3CCCC3)cc2)c1C (stereo unspecified)	.	.	.	/	/	.	/	/
N#CC(c1ccc(O)cc1)N1CCN(C(C#N)c2ccc(O)cc2)CC1 (stereo unspecified)	.	/	/	/	/	/	/	/
O=C(c1ccc(Cl)c(Cl)c1)N1CCC(=O)N(C(COCc2ccc(Cl)cc2)Cc2ccccc2)CC1 (stereo unspecified)	.	.	52	.	/	.	.	/
COC(=O)C1CCc2c(ccc3c2CCCC3)C1=O (stereo unspecified)	.	/	/	/	/	/	/	/
CCOc1cc(CNc2cccc3[nH]c(C)nc23)ccc1OC	.	.	.	/	/	.	/	/
CCOC(=O)c1c(-c2ccccc2)oc2ccc(OC(C)C(=O)O)cc12 (stereo unspecified)	.	.	.	.	.	.	/	/
Nc1nc(CCl)nc(N(c2ccccc2)c2ccccc2)n1	.	.	94	.	.	.	95	38
Cc1ccc(-c2cc(-c3ccccc3)c(C#N)c(Br)n2)cc1	.	.	72.1	.	.	.	.	/
CCOc1ccc(/C=N/NC(=O)c2nnn(-c3nonc3N)c2CN2CCC(C)CC2)cc1	.	.	.	/	/	.	/	/

Assay outcomes as filed in PubChem.
